Measured values published in ChEMBL document CHEMBL4376902, “CN128: A New Orally Active Hydroxypyridinone Iron Chelator” (J Med Chem, 2020).

Experiments:
[1] = Drug level in rat adrenal gland at 150 umol/kg, po measured measured up to 6 hrs by LC-MS/MS analysis; assay type: ADME, organism-based; conditions: in vivo
In short: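 Single oral dose of 150 μmol/kg to SD rats, half male and half female, n=6 per group. Rats decapitated at 10 min, 30 min, 2 h and 6 h. Tissues dissected, saline-washed, weighed and homogenised in acetonitrile/water 1:9 (125 mg/mL). Drug level measured against plasma; mean ± SE.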

Rattus norvegicus = experiment: Iron scavenging activity in 59Fe-ferritin-loaded rat assessed as iron mobilization level at 150 to 450 umol/kg, po dosed 1 hr after 59Fe-ferritin injection and measured 24 hrs after 59Fe-ferritin injection by gamma counting method relative to control; assay type: functional, organism-based
In short: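 Male SD rats, 300 g, fasted overnight, given about 1 μC 59Fe-ferritin i.v. under isoflurane. Chelator gavaged 1 h later, then rats housed in metabolic cages; food returned 1 h after dosing. Killed 24 h after 59Fe-ferritin. Urine, faeces, liver and gut gamma-counted. 8 rats per condition.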

[2] = Toxicity in iron-overloaded rat assessed as drug tolerability at 75 to 1200 umol/kg, po; conditions: in vivo

With Cc1c(O)c(O)cc[n+]1[C@@H](CO)Cc1ccccc1.[Cl-] the Drug uptake [1] was “Not Active”, the Activity (Rattus norvegicus) was “Dose-dependent effect” and the Activity [2] was “Non-Toxic”.
